Compound activity deposited in PubChem by Broad Institute.
This is a sample that favours compounds with a hit; in the whole collection about 3.7% have one here.
DENV2 CPE – inhibitors of DENV2 cytopathic effect, primary screen, cell-based, plate reader, single concentration; DENV2-infected cells, cytopathic effect rescue; CPE inhibition, % at 9.99 µM; 350,000 tested, 1.7% active; in the data active = CPE inhibition above about 20%, passing the limit was not always enough; inconclusive = no clear call, values can overlap the other calls; tested in BHK-21 cells
F508del corr – F508del CFTR correction, initial screen, CFBE line, single point. CFBE cells, YFP halide quenching; stimulated with forskolin plus potentiator P3; % fluorescence drop versus neutral controls. activity (quench increase), % at 7.58 µM. 350,000 tested, 0.36% active;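 active = mean added fluorescence quench of at least 8% versus neutral control, with both replicates also reaching 8%; inconclusive = only one of the mean or replicate conditions met; inactive = mean below 8% and not both replicates reaching 8%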;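 also: cells transiently co-express mutant CFTR-F508del with the halide-sensitive YFP; corrector assay measuring rescue of mutant channel to the surface after 24 h compound exposure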
FGF22 binding – binders of human FGF22 protein, primary screen, FGF22 synaptogenesis inhibitor project, biophysical, thermal shift, single point | Fibroblast growth factor 22 (Homo sapiens), Q9HCT0 | recombinant FGF22 thermal shift, SYPRO orange fluorescence; percent of sucrose octasulfate shift, DMSO zero | activity (Tm shift, normalised), % at 9.99 µM | 340,000 tested, 1.5% active | AID 651658, 2012;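 active = mean Tm shift, scaled 0 neutral to 100 positive control, at about 1.3% or above, every replicate too, limit read from the data; inconclusive = no clear call, values can overlap the other calls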
ERAP1 HTS inh – human ERAP1 aminopeptidase inhibitors, primary screen, biochemical, single point, plate reader. Endoplasmic reticulum aminopeptidase 1 (Homo sapiens), Q9NZ08. recombinant ERAP1, Leu-AMC fluorescence, 60 min. inhibition, % at 10.7 µM. 340,000 tested, 0.15% active;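 active = mean replicate inhibition of at least 30%, or all replicates individually reaching that 30% level; inactive = mean below 30% and not every replicate reaching it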
E-sel inducer – E-selectin induction in HUVECs, primary screen, imaging, HUVEC, immunofluorescence imaging, single point | normalized: neutral wells 0, TNF-alpha wells 100 | P16581 | 260,000 tested, 0.37% active | AID 686992, 2013 | activation, % at 7.58 µM;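 active = mean E-selectin-positive cell signal at least 10% of the positive control, reached in at least 60% of replicates, without over 20% cell loss; inconclusive = no rule given, readout overlaps actives, possibly toxicity-flagged; inactive = the rest, including those meeting only one limit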
Target sequence (P16581 whole entry, looked up): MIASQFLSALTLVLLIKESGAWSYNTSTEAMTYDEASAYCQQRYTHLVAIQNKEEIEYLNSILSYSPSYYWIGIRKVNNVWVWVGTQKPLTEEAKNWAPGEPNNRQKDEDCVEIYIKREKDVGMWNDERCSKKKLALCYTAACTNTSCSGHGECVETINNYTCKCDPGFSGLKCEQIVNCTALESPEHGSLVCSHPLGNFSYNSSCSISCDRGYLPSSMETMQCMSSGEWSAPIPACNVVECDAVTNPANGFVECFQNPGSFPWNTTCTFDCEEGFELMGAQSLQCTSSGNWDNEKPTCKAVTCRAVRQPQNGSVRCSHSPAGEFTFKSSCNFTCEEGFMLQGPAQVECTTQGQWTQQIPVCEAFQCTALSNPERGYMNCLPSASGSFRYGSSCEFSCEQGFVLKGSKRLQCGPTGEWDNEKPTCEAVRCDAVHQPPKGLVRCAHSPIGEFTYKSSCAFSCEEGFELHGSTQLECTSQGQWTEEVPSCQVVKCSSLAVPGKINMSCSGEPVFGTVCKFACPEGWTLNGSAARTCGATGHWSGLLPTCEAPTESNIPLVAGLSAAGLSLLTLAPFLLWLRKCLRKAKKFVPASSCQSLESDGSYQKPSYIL
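Material: HUVEC primary endothelial cells; Amount: 3,000 cells per well; Dosing: single concentration; Medium: EGM-2 growth medium on 0.1% gelatin-coated wells; Read-out basis: percent E-selectin-positive cells; Signal: immunofluorescence imaging; Control set: TNF-alpha, DMSO.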
A number is an active result; i = inactive; ? = inconclusive; nt = no result shown.

SMILES	DENV2 CPE	F508del corr	FGF22 binding	ERAP1 HTS inh	E-sel inducer
COc1ccc2c3c(n(C)c2c1)[C@@H](CO)N(S(C)(=O)=O)CC31CCN(C(=O)Nc2cccc(F)c2)CC1	i	i	nt	nt	i
c1ccc(-c2cn(C[C@H]3CC[C@@H]([C@@H]4CC[C@H](Cn5cc(-c6ccccn6)nn5)O4)O3)nn2)nc1	i	i	i	i	i
C[C@H]1CN([C@@H](C)CO)C(=O)c2cc(NC(=O)Cc3ccccc3)ccc2O[C@@H]1CN(C)C(=O)Nc1ccc(C(F)(F)F)cc1	i	i	nt	i	i
CCCC#Cc1ccc([C@@H]2[C@@H](CO)N3CCCCN(Cc4ccncc4)C[C@H]23)cc1	47	i	i	i	i
Cc1ccc(S(=O)(=O)Nc2ccc3c(c2)CC(=O)N([C@H](C)CO)C[C@@H](C)[C@@H](CN(C)C(=O)Nc2cccc4ccccc24)O3)cc1	i	i	i	i	i
COc1ccc(C(=O)NCCNc2nc3c(C)cccc3cc2C#N)cc1	i	i	i	i	i
C[C@@H]1CCCCO[C@H](CN(C)C(=O)Nc2ccc3c(c2)OCO3)[C@@H](C)CN([C@@H](C)CO)C(=O)c2cc(NC(=O)c3ccccc3)ccc2O1	i	i	i	i	i
CCCN1C[C@H](C)[C@H](OC)CN(C)C(=O)c2cc(NS(=O)(=O)c3cn(C)cn3)ccc2OC[C@@H]1C	90.0	i	i	i	i
O=S(=O)(c1ccccc1F)N1CC[C@H]2[C@H](CO)Nc3ccc(-c4cccc(F)c4)cc3[C@H]21	29	i	i	i	i
CCn1c(SCC(=O)NCc2ccco2)nnc1C1CCCC1	i	i	i	i	i
Cc1c(NC(=O)c2cccc(S(=O)(=O)N(C)c3ccccc3)c2)c(=O)n(-c2ccccc2)n1C	?	i	i	i	nt
CS(=O)(=O)c1cccc(-c2csc(N3CCC(C(N)=O)CC3)n2)c1	nt	i	43.1	i	i
CC(C)(C)[S@](=O)N1Cc2cc(C(=O)N3CCc4ccccc4C3)nc(-c3cccc(-c4cccnc4)c3)c2[C@@H]1CCO	i	i	i	i	i
CCCC(=O)Nc1ccc2c(c1)C(=O)N(C)C[C@@H](OC)[C@@H](C)CN(S(=O)(=O)c1cn(C)cn1)[C@H](C)CO2	i	i	i	i	i
Cc1noc(C)c1S(=O)(=O)N(C)C[C@@H]1OCCCC[C@@H](C)Oc2ccc(NC(=O)C3CCCCC3)cc2C(=O)N([C@@H](C)CO)C[C@H]1C	i	i	i	i	i
COC(=O)c1ccc(CNC(=O)c2ccc(OC)c(S(=O)(=O)NC3CCCC3)c2)cc1	i	i	i	i	99
C[C@H](CO)N1C[C@H](C)[C@@H](CN(C)S(=O)(=O)c2cn(C)cn2)Oc2ccc(N(C)C)cc2C1=O	i	i	i	i	33.3
COc1ccccc1C/C(N)=N/OC(=O)/C=C/c1ccccc1	i	i	43	i	i
CCCNC(=O)N1CC2(C1)CN(C(C)=O)[C@@H](CO)c1c2c2ccc(OC)cc2n1C	i	i	i	i	i
COc1ccc(S(=O)(=O)Nc2cc3c(cc2C(C)=O)OCO3)cc1	i	12	i	i	nt
C[C@H](CO)N1C[C@H](C)[C@H](CN(C)C)Oc2ccc(NC(=O)Nc3cccc4ccccc34)cc2CC1=O	35	i	i	i	i
CC1(C(=O)NCc2ccccc2)CN(S(C)(=O)=O)CC(=O)N1CCc1ccccc1F (stereo not drawn)	74.3	i	i	i	i
C[C@H](CO)N1C[C@H](C)[C@@H](CN(C)Cc2cccnc2)Oc2cc(-c3ccccc3F)ccc2S1(=O)=O	46	i	nt	nt	i
Cc1ccc(S(=O)(=O)N(C)C[C@@H]2Oc3ccc(NC(=O)Nc4ccc(C(F)(F)F)cc4)cc3C(=O)N([C@H](C)CO)C[C@@H]2C)cc1	i	i	i	i	i
O=C(C[C@@H]1CC[C@H](NC(=O)C2CC2)[C@@H](CO)O1)Nc1ccccc1	i	i	i	i	i
COc1ccccc1CNC(=O)C[C@H]1C[C@@H]2c3cc(NC(=O)c4cccnc4)ccc3O[C@@H]2[C@@H](CO)O1	i	i	i	i	i
C=CCOc1ccccc1CN1CCC(Cc2ccccc2)CC1	24	i	i	i	i
O=[N+]([O-])c1ccccc1S(=O)(=O)Nc1ccc(S(=O)(=O)Nc2nccs2)cc1	?	i	i	i	nt
C[C@@H]1CN([C@@H](C)CO)C(=O)c2cc(NC(=O)Nc3ccc(C(F)(F)F)cc3)ccc2O[C@H]1CN(C)S(=O)(=O)c1ccccc1	i	i	i	i	79
